Measured values taken from ChEMBL document CHEMBL1145796, “Neuromuscular blocking activity and therapeutic potential of mixed-tetrahydroisoquinolinium halofumarates and halosuccinates in rhesus monkeys” (2003).

Legend:
[1] = Time from injection to 95% recovery of the twitch response at the ED95 dose in male Rhesus monkey.; assay type: functional, Cercopithecidae
Method in brief: (§1)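 Anesthetized, ventilated male rhesus monkeys received sequential iv bolus doses with extensor digitorum twitch recorded. Onset is injection to peak twitch inhibition. Duration is injection to 95% twitch recovery. Values at the ED95 were read from plots of onset or duration vs dose. Means ± SE across animals.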

[2] = Dose required for 95% suppression of the twitch response at the extensor digitorum in male Rhesus monkey.; assay type: functional, Cercopithecidae
Method in brief: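 Adult male rhesus monkeys (8–15 kg) under ketamine (5 mg/kg i.m.) and pentobarbital (2–5 mg/kg iv) induction, then N2O 60%/O2 40%/halothane 0.5–1%, ventilated, core temperature 37–38 °C. Twitch of extensor digitorum was recorded after ≥20 min stable baseline. Sequential iv bolus doses from 0.03 to 6.4 mg/kg. Per-animal ED95 came from log-probability regression of dose vs % block. Other lines give the single dose tested with its % block.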

[3] = Time from injection to peak inhibition of twitch response at the ED95 dose in male Rhesus monkey.; assay type: functional, Cercopithecidae; method in brief: as §1
[4] = Selectivity index is changes in heart rate(cv dose) to the suppression of twitch response (ED95) in male Rhesus monkey; assay type: functional, Cercopithecidae
Method in brief: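 Same anesthetized male rhesus preparation, with blood pressure, heart rate and EKG recorded alongside twitch during sequential iv doses up to 6.4 mg/kg. Cardiovascular threshold dose is the dose giving ≥10% change in heart rate or mean arterial pressure. Index = mean threshold dose / mean ED95 (extensor digitorum).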

[5] = Time from injection to peak inhibition of twitch response at a dose of 0.2 mg/kg in male Rhesus monkey was evaluated; assay type: functional, Cercopithecidae
Method in brief: (§2)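 Single iv bolus of 0.2 or 0.4 mg/kg in anesthetized, ventilated male rhesus monkeys, with extensor digitorum twitch recorded. Onset taken from injection to peak twitch inhibition at the given dose. Means ± SE, N = number of animals.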

[6] = Time from injection to peak inhibition of twitch response at a dose of 0.4 mg/kg in male Rhesus monkey was evaluated; assay type: functional, Cercopithecidae; method in brief: as §2
[7] = Time from injection to 95% recovery of twitch response at a dose of 0.2 mg/kg in male Rhesus monkey was evaluated
[8] = Time from injection to 95% recovery of twitch response at a dose of 0.4 mg/kg in male Rhesus monkey was evaluated
[9] = Cercopithecidae, read-out: ED95

Compound	Duration [1]	ED95 [2, 9]	Onset [3]	Selectivity index [4]	Onset [5]	Onset [6]	Duration [7]	Duration [8]	ED95 [2]
COc1cc2c(cc1OC)[C@@H](c1cc(OC)c(OC)c(OC)c1)[N@+](C)(CCCOC(=O)/C(Cl)=C/C(=O)OCCC[N@+]1(C)CCc3cc(OC)c(OC)cc3[C@H]1Cc1cc(OC)c(OC)c(OC)c1)CC2.[Cl-].[Cl-]	3.7 min								
COc1cc2c(cc1OC)[C@H](c1cc(OC)c(OC)c(OC)c1)[N@@+](C)(CCCOC(=O)CCCCCCCC(=O)OCCC[N@+]1(C)CCc3cc(OC)c(OC)cc3[C@H]1Cc1cc(OC)c(OC)c(OC)c1)CC2.[Cl-].[Cl-]	9.7 min	0.17 mg/kg	79 s	19					
COc1cc2c(cc1OC)C(c1cc(OC)c(OC)c(OC)c1)[N@+](C)(CCCOC(=O)/C=C/C(=O)OCCC[N@+]1(C)CCc3cc(OC)c(OC)cc3[C@H]1c1cc(OC)c(OC)c(OC)c1)CC2.[Cl-].[Cl-] (some centres not stated)	25.5 min	1.55 mg/kg	114 s	0.65					
COc1cc2c(cc1OC)[C@H](c1cc(OC)c(OC)c(OC)c1)[N@@+](C)(CCCOC(=O)/C=C(\Cl)C(=O)OCCC[N@@+]1(C)CCc3cc(OC)c(OC)cc3[C@@H]1c1cc(OC)c(OC)c(OC)c1)CC2.[Cl-].[Cl-]				1.5					
COc1cc2c(cc1OC)[C@H](c1cc(OC)c(OC)c(OC)c1)[N@@+](C)(CCCOC(=O)CCCCCCC(=O)OCCC[N@+]1(C)CCc3cc(OC)c(OC)cc3[C@H]1Cc1cc(OC)c(OC)c(OC)c1)CC2.[Cl-].[Cl-]	10.9 min	0.067 mg/kg	117 s	12					
COc1cc2c(cc1OC)[C@H](c1cc(OC)c(OC)c(OC)c1)[N@@+](C)(CCCOC(=O)/C=C(\F)C(=O)OCCC[N@+]1(C)CCc3cc(OC)c(OC)c(OC)c3[C@H]1Cc1cc(OC)c(OC)c(OC)c1)CC2.[Cl-].[Cl-]	10 min	0.077 mg/kg	85 s	21					
COc1cc2c(cc1OC)C(Cc1cc(OC)c(OC)c(OC)c1)[N@+](C)(CCCOC(=O)/C(Cl)=C/C(=O)OCCC[N@+]1(C)CCc3cc(OC)c(OC)cc3[C@H]1Cc1cc(OC)c(OC)c(OC)c1)CC2.[Cl-].[Cl-] (some centres not stated)	7.1 min	0.079 mg/kg	96 s	20					
COc1cc2c(cc1OC)[C@H](c1cc(OC)c(OC)c(OC)c1)[N@@+](C)(CCCOC(=O)CCC(F)(F)C(=O)OCCC[N@+]1(C)CCc3cc(OC)c(OC)cc3[C@H]1Cc1cc(OC)c(OC)c(OC)c1)CC2.[Cl-].[Cl-]	5.7 min	0.22 mg/kg	48 s						
COc1cc(CC2c3cc4c(cc3CC[N@@+]2(C)CCCOC(=O)/C(Cl)=C/C(=O)OCCC[N@+]2(C)CCc3cc5c(cc3[C@H]2Cc2cc(OC)c(OC)c(OC)c2)OCO5)OCO4)cc(OC)c1OC.[Cl-].[Cl-] (some centres not stated)	2.4 min	0.62 mg/kg	27 s	1.3					
COc1cc2c(cc1OC)[C@H](c1cc(OC)c(OC)c(OC)c1)N(CCCOC(=O)/C=C(\Cl)C(=O)OCCC[N@+]1(C)CCc3cc(OC)c(OC)cc3[C@H]1Cc1cc(OC)c(OC)c(OC)c1)CC2.Cl.[Cl-]	5.4 min	0.87 mg/kg	38 s						
COc1cc2c(cc1OC)[C@H](c1cc(OC)c(OC)c(OC)c1)[N@@+](C)(CCCOC(=O)CC(F)(F)C(=O)OCCC[N@+]1(C)CCc3cc(OC)c(OC)cc3[C@H]1Cc1cc(OC)c(OC)c(OC)c1)CC2.[Cl-].[Cl-]	7.3 min	0.056 mg/kg	78 s	96	37 s	22 s	10.3 min	13 min	
COc1cc2c(cc1OC)C(c1cc(OC)c(OC)c(OC)c1)[N@+](C)(CCCOC(=O)/C(Cl)=C/C(=O)OCCC[N@+]1(C)CCc3cc(OC)c(OC)cc3[C@H]1c1cc(OC)c(OC)c(OC)c1)CC2.[Cl-].[Cl-] (some centres not stated)	5.1 min	1.79 mg/kg	46 s	3.6					
COc1cc2c(cc1OC)[C@H](c1cc(OC)c(OC)c(OC)c1)[N@@+](C)(CCCOC(=O)C(F)(F)CC(=O)OCCC[N@+]1(C)CCc3cc(OC)c(OC)cc3[C@H]1Cc1cc(OC)c(OC)c(OC)c1)CC2.[Cl-].[Cl-]	4.9 min	0.39 mg/kg	26 s						
COc1cc2c(cc1OC)[C@@H](c1cc(OC)c(OC)c(OC)c1)[N@+](C)(CCCOC(=O)/C=C(\Cl)C(=O)OCCC[N@+]1(C)CCc3cc(OC)c(OC)c(OC)c3[C@H]1Cc1cc(OC)c(OC)c(OC)c1)CC2	10 min	0.067 mg/kg	57 s	24					
COc1cc2c(cc1OC)[C@H](c1cc(OC)c(OC)c(OC)c1)[N@@+](C)(CCCOC(=O)CCCCCCCCC(=O)OCCC[N@+]1(C)CCc3cc(OC)c(OC)cc3[C@H]1Cc1cc(OC)c(OC)c(OC)c1)CC2.[Cl-].[Cl-]	13.5 min	0.2 mg/kg	110 s						
COc1cc2c(cc1OC)[C@H](c1cc(OC)c(OC)c(OC)c1)[N@@+](C)(CCCOC(=O)CC(F)(F)C(=O)OCCC[N@+]1(C)CCc3cc(OC)c(OC)c(OC)c3[C@H]1Cc1cc(OC)c(OC)c(OC)c1)CC2.[Cl-].[Cl-]	14 min	0.04 mg/kg	217 s	60					
COc1cc2c(cc1OC)[C@H](c1cc(OC)c(OC)c(OC)c1)[N@@+](C)(CCCOC(=O)/C=C(\F)C(=O)OCCC[N@+]1(C)CCc3cc(OC)c(OC)cc3[C@H]1Cc1cc(OC)c(OC)c(OC)c1)CC2.[Cl-].[Cl-]	4.4 min	0.137 mg/kg	66 s	37					
COc1cc2c(cc1OC)[C@H](c1cc(OC)c(OC)c(OC)c1)[N@@+](C)(CCCOC(=O)CCCCC(=O)OCCC[N@+]1(C)CCc3cc(OC)c(OC)cc3[C@H]1Cc1cc(OC)c(OC)c(OC)c1)CC2.[Cl-].[Cl-]	13 min	0.136 mg/kg	75 s						
COc1cc2c(cc1OC)[C@@H](Cc1cc(OC)c(OC)c(OC)c1)[N@+](C)(CCCOC(=O)/C(Cl)=C/C(=O)OCCC[N@+]13CCc4cc(OC)c(OC)cc4[C@H]1c1cc(OC)c(OC)cc1CC3)CC2.[Cl-].[Cl-]	5.2 min	0.078 mg/kg	94 s	5					
COc1ccc([C@@H]2c3cc(OC)c(OC)cc3CC[N@@+]2(C)CCCOC(=O)CC(F)(F)C(=O)OCCC[N@+]2(C)CCc3cc(OC)c(OC)cc3[C@H]2Cc2cc(OC)c(OC)c(OC)c2)cc1OC.[Cl-].[Cl-]	3.9 min	0.06 mg/kg	55 s						
COc1cc2c(cc1OC)[C@H](c1cc(OC)c(OC)c(OC)c1)[N@@+](C)(CCCOC(=O)/C=C(\Cl)C(=O)OCCC[N@+]13CCc4cc(OC)c(OC)c(OC)c4[C@H]1Cc1cc(OC)c(OC)c(OC)c1C3)CC2.[Cl-].[Cl-]	4.5 min	0.8 mg/kg	28 s						
COc1cc2c(cc1OC)[C@@H](c1cc(OC)c(OC)c(OC)c1)[N@+](C)(CCCOC(=O)/C=C(\Cl)C(=O)OCCC[N@+]1(C)CCc3cc(OC)c(OC)c(OC)c3[C@H]1Cc1cc(OC)c(OC)c(OC)c1)CC2.[Cl-].[Cl-]	9.9 min	0.053 mg/kg	113 s	15					
COc1ccc([C@H]2c3cc(OC)c(OC)cc3CC[N@+]2(C)CCCOC(=O)/C=C(\Cl)C(=O)OCCC[N@+]2(C)CCc3cc(OC)c(OC)cc3[C@H]2Cc2cc(OC)c(OC)c(OC)c2)cc1.[Cl-].[Cl-]	7.4 min	0.136 mg/kg	69 s	6					
COc1cc2c(cc1OC)[C@H](c1ccc(F)c(F)c1)[N@@+](C)(CCCOC(=O)/C=C(\Cl)C(=O)OCCC[N@+]1(C)CCc3cc(OC)c(OC)cc3[C@H]1Cc1cc(OC)c(OC)c(OC)c1)CC2.[Cl-].[Cl-]	4.7 min	0.09 mg/kg	72 s	18					
COc1cc2c(cc1OC)[C@H](c1cc(OC)c(OC)c(OC)c1)[N@@+](C)(CCCOC(=O)/C=C(\Cl)C(=O)OCCC[N@+]1(C)CCc3cc(OC)c(OC)cc3[C@H]1Cc1cc(OC)c(OC)c(OC)c1)CC2.[Cl-].[Cl-] (stereo in doubt; 24a) [GANTACURIUM CHLORIDE]				57					0.063 mg/kg
COc1cc2c(cc1OC)[C@H](c1cc(OC)c(OC)c(OC)c1)[N@@+](C)(CCCOC(=O)/C=C(\Cl)C(=O)OCCC[N@+]1(C)CCc3cc(OC)c(OC)cc3[C@H]1Cc1cc(OC)c(OC)c(OC)c1)CC2.[Cl-].[Cl-] (stereo in doubt; 24a/24b) [GANTACURIUM CHLORIDE]				27					0.163 mg/kg
COc1cc2c(cc1OC)[C@@H](Cc1cc(OC)c(OC)c(OC)c1)[N+](C)(CCCOC(=O)CC/C=C/CCC(=O)OCCC[N+]1(C)CCc3cc(OC)c(OC)cc3[C@H]1Cc1cc(OC)c(OC)c(OC)c1)CC2.[Cl-].[Cl-] (some centres not stated) [MIVACURIUM CHLORIDE]				24					
